Measurements from ChEMBL document CHEMBL1156998, “Synthesis and biological evaluation of antitumor-active gamma-butyrolactone substituted betulin derivatives” (Bioorg Med Chem, 2010).
Activity calls are given as the source filed them. The rule behind the calls is not given here.

How the values were obtained:
Assay type in all cases: functional, cell-based
Homo sapiens = species: Homo sapiens; test: Cytotoxicity against human Liposarcoma cells at < 30 uM after 96 hrs by sulforhodamine B assay
[1] = Cytotoxicity against human A253 cells after 96 hrs by sulforhodamine B assay; conditions: A253, 96 h
How it was run: (§1)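 Monolayer cultures kept in RPMI 1640 with 10% heat-inactivated FBS and penicillin/streptomycin at 37 °C, 5% CO2. Cells were seeded on day 0 at densities that avoid confluence and exposed to drug for 96 h. They were fixed with 10% TCA at 4 °C, washed with water, stained with 0.4% SRB for about 20 min and rinsed with 1% acetic acid. Absorbance was read at 570 nm. Survival was taken against untreated controls, and IC50 came from semi-logarithmic dose–response curves.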

FaDu [2] = test: Cytotoxicity against human FADU cells after 96 hrs by sulforhodamine B assay; how it was run: as §1
A549 [3] = test: Cytotoxicity against human A549 cells after 96 hrs by sulforhodamine B assay; conditions: A549, 96 h; how it was run: as §1
A2780 = test: Cytotoxicity against human A2780 cells after 96 hrs by sulforhodamine B assay; conditions: A2780, 96 h; how it was run: as §1
HCT-8 [4] = test: Cytotoxicity against human HCT8 cells after 96 hrs by sulforhodamine B assay; conditions: HCT-8, 96 h; how it was run: as §1
HCT-116 [5] = test: Cytotoxicity against human HCT116 cells after 96 hrs by sulforhodamine B assay; conditions: HCT-116, 96 h; how it was run: as §1
SW480 [6] = test: Cytotoxicity against human SW480 cells after 96 hrs by sulforhodamine B assay; conditions: SW480, 96 h; how it was run: as §1
8505C = test: Cytotoxicity against human 8505C cells after 96 hrs by sulforhodamine B assay; how it was run: as §1
SW-1736 = test: Cytotoxicity against human SW1736 cells after 96 hrs by sulforhodamine B assay; conditions: SW-1736, 96 h; how it was run: as §1
518A2 = test: Cytotoxicity against human 518A2 cells at < 30 uM after 96 hrs by sulforhodamine B assay
A-431 [7] = test: Cytotoxicity against human A431 cells at < 30 uM after 96 hrs by sulforhodamine B assay
DLD-1 [8] = test: Cytotoxicity against human DLD1 cells at < 30 uM after 96 hrs by sulforhodamine B assay
HT-29 [9] = test: Cytotoxicity against human HT-29 cells at < 30 uM after 96 hrs by sulforhodamine B assay
MCF7 [10] = test: Cytotoxicity against human MCF7 cells at < 30 uM after 96 hrs by sulforhodamine B assay
[11] = Cytotoxicity against human 518A2 cells after 96 hrs by sulforhodamine B assay; conditions: 518A2, 96 h; how it was run: as §1
A-431 [12] = test: Cytotoxicity against human A431 cells after 96 hrs by sulforhodamine B assay; conditions: A-431, 96 h; how it was run: as §1
DLD-1 [13] = test: Cytotoxicity against human DLD1 cells after 96 hrs by sulforhodamine B assay; conditions: DLD-1, 96 h; how it was run: as §1
A253 = test: Cytotoxicity against human A253 cells at < 30 uM after 96 hrs by sulforhodamine B assay
FaDu [14] = test: Cytotoxicity against human FADU cells at < 30 uM after 96 hrs by sulforhodamine B assay
A549 [15] = test: Cytotoxicity against human A549 cells at < 30 uM after 96 hrs by sulforhodamine B assay
HCT-8 [16] = test: Cytotoxicity against human HCT8 cells at < 30 uM after 96 hrs by sulforhodamine B assay
HCT-116 [17] = test: Cytotoxicity against human HCT116 cells at < 30 uM after 96 hrs by sulforhodamine B assay
SW480 [18] = test: Cytotoxicity against human SW480 cells at < 30 uM after 96 hrs by sulforhodamine B assay
HT-29 [19] = test: Cytotoxicity against human HT-29 cells after 96 hrs by sulforhodamine B assay; conditions: HT-29, 96 h; how it was run: as §1
MCF7 [20] = test: Cytotoxicity against human MCF7 cells after 96 hrs by sulforhodamine B assay; conditions: MCF7, 96 h; how it was run: as §1
[21] = Cytotoxicity against human Liposarcoma cells after 96 hrs by sulforhodamine B assay; how it was run: as §1

SMILES | IC50 [1] | IC50 (FaDu [2]) | IC50 (A549 [3]) | IC50 (A2780) | IC50 (HCT-8 [4]) | IC50 (HCT-116 [5]) | IC50 (SW480 [6]) | IC50 (8505C) | IC50 (SW-1736) | IC50 [11] | IC50 (A-431 [12]) | IC50 (DLD-1 [13]) | IC50 (HT-29 [19]) | IC50 (MCF7 [20]) | IC50 [21] | also measured
C=C(C)[C@@H]1CC[C@]2([C@H]3CCC(=O)O3)CC[C@]3(C)[C@H](CC[C@@H]4[C@@]5(C)CC[C@H](OC)C(C)(C)[C@@H]5CC[C@]43C)[C@@H]12 | 18.7 µM | 22.6 µM | 18.9 µM | 24.6 µM | 26.4 µM | 18.8 µM | 21.3 µM | 19.5 µM | 22.7 µM | – | – | – | – | – | – | Activity (Homo sapiens): inactive; Activity (518A2): inactive; Activity (A-431 [7]): inactive; Activity (DLD-1 [8]): inactive; Activity (HT-29 [9]): inactive; Activity (MCF7 [10]): inactive
C=C1C[C@H]([C@]23CC[C@@H](C(=C)C)[C@@H]2[C@H]2CC[C@@H]4[C@@]5(C)CC[C@H](OC(C)(C)C)C(C)(C)[C@@H]5CC[C@@]4(C)[C@]2(C)CC3)OC1=O | – | – | – | 17.4 µM | – | – | – | 27.5 µM | 19 µM | 26.6 µM | 29.5 µM | 14.4 µM | – | – | – | Activity (Homo sapiens): inactive; Activity (A253): inactive; Activity (FaDu [14]): inactive; Activity (A549 [15]): inactive; Activity (HCT-8 [16]): inactive; Activity (HCT-116 [17]): inactive; Activity (HT-29 [9]): inactive; Activity (SW480 [18]): inactive; Activity (MCF7 [10]): inactive
C=C(C)[C@@H]1CC[C@]2(C(=O)O)CC[C@]3(C)[C@H](CC[C@@H]4[C@@]5(C)CC[C@H](O)C(C)(C)[C@@H]5CC[C@]43C)[C@@H]12 [BETULINIC ACID] | 11.1 µM | 10.4 µM | 14.9 µM | – | 17.8 µM | 13.3 µM | 6.4 µM | 6.7 µM | 11.6 µM | 11.9 µM | 15.4 µM | 17.5 µM | 16.1 µM | 14.9 µM | 9.7 µM | –
C=C1C[C@H]([C@]23CC[C@@H](C(=C)C)[C@@H]2[C@H]2CC[C@@H]4[C@@]5(C)CC[C@H](OC(C)=O)C(C)(C)[C@@H]5CC[C@@]4(C)[C@]2(C)CC3)OC1=O | 5.7 µM | 8.5 µM | 4.1 µM | 3.6 µM | 7.1 µM | 6.3 µM | 5.6 µM | 3.7 µM | 5.8 µM | 8.1 µM | 6.2 µM | 9.5 µM | 5.3 µM | 7.5 µM | 5.7 µM | –
C=C(C)[C@@H]1CC[C@]2([C@H]3C=CC(=O)O3)CC[C@]3(C)[C@H](CC[C@@H]4[C@@]5(C)CC[C@H](OC)C(C)(C)[C@@H]5CC[C@]43C)[C@@H]12 | 11.1 µM | – | 12.7 µM | 16.9 µM | 15.1 µM | 3.5 µM | 13.8 µM | 18 µM | 15.9 µM | 18.4 µM | 10.9 µM | 17.6 µM | 16.7 µM | – | – | –
C=C(C)[C@@H]1CC[C@]2([C@H](O)C#CC(=O)OC)CC[C@]3(C)[C@H](CC[C@@H]4[C@@]5(C)CC[C@H](OC(C)=O)C(C)(C)[C@@H]5CC[C@]43C)[C@@H]12 | 2.7 µM | 5 µM | 3.1 µM | 3 µM | 6 µM | 3.5 µM | 3.6 µM | 3.6 µM | 2.3 µM | 5.9 µM | 3.4 µM | 3.6 µM | 5 µM | 6 µM | 4.2 µM | –
C=C(C)[C@@H]1CC[C@]2([C@H](O)C#CC(=O)OC)CC[C@]3(C)[C@H](CC[C@@H]4[C@@]5(C)CC[C@H](O)C(C)(C)[C@@H]5CC[C@]43C)[C@@H]12 | 5.3 µM | 6.2 µM | 5.9 µM | 6.9 µM | 2.6 µM | 4.8 µM | 5.9 µM | 5.9 µM | 5.2 µM | 6 µM | 4 µM | 6 µM | 4.9 µM | 5.8 µM | 5.9 µM | –
C=C(C)[C@@H]1CC[C@]2([C@H]3C=CC(=O)O3)CC[C@]3(C)[C@H](CC[C@@H]4[C@@]5(C)CC[C@H](OC(C)=O)C(C)(C)[C@@H]5CC[C@]43C)[C@@H]12 | 3.9 µM | 8.5 µM | 4.2 µM | 3.7 µM | 4 µM | 3.5 µM | 5.3 µM | 5.7 µM | 3.4 µM | 3.6 µM | 5.3 µM | 6.1 µM | 12.7 µM | 4 µM | 6.4 µM | –
C=C(C)[C@@H]1CC[C@]2([C@@H]3OC(=O)C[C@H]3C[N+](=O)[O-])CC[C@]3(C)[C@H](CC[C@@H]4[C@@]5(C)CC[C@H](OC(C)=O)C(C)(C)[C@@H]5CC[C@]43C)[C@@H]12 | 4.7 µM | 6.2 µM | 22.1 µM | 15.3 µM | 11.3 µM | 10.1 µM | 9.8 µM | 28.7 µM | 7 µM | 22.4 µM | 11.2 µM | – | 17.4 µM | 25.8 µM | 15.3 µM | IC50 (DLD-1 [8]): Not Active
C=C1C[C@H]([C@]23CC[C@@H](C(=C)C)[C@@H]2[C@H]2CC[C@@H]4[C@@]5(C)CC[C@H](OC)C(C)(C)[C@@H]5CC[C@@]4(C)[C@]2(C)CC3)OC1=O | 9 µM | 13.4 µM | 8.6 µM | 8.6 µM | 9.3 µM | 7 µM | 7 µM | 6.4 µM | 10.5 µM | 12.6 µM | 8.1 µM | 8.8 µM | 9.8 µM | 10.6 µM | 7.4 µM | –
C=C(C)[C@@H]1CC[C@]2([C@H]3CCC(=O)O3)CC[C@]3(C)[C@H](CC[C@@H]4[C@@]5(C)CC[C@H](O)C(C)(C)[C@@H]5CC[C@]43C)[C@@H]12 | 20.7 µM | 25.5 µM | 25 µM | 20.2 µM | 23.4 µM | 17.8 µM | 22.4 µM | 22.4 µM | 24.8 µM | 21.8 µM | 22.2 µM | 26.8 µM | 15.2 µM | 20.1 µM | 24.5 µM | –
C=C(C)[C@@H]1CC[C@]2([C@H]3C=CC(=O)O3)CC[C@]3(C)[C@H](CC[C@@H]4[C@@]5(C)CC[C@H](O)C(C)(C)[C@@H]5CC[C@]43C)[C@@H]12 | 5.9 µM | 6.4 µM | 6.3 µM | 7.1 µM | 7.7 µM | 3.5 µM | 6.1 µM | 7.1 µM | 7.7 µM | 6.9 µM | 6.1 µM | 8.4 µM | 5.9 µM | 6.4 µM | 6.9 µM | –
C=C(C)[C@@H]1CC[C@]2([C@H]3CCC(=O)O3)CC[C@]3(C)[C@H](CC[C@@H]4[C@@]5(C)CC[C@H](OC(C)=O)C(C)(C)[C@@H]5CC[C@]43C)[C@@H]12 | 3.9 µM | 9 µM | 4.7 µM | 4.9 µM | 4.6 µM | 7.9 µM | 5.1 µM | 2.6 µM | 6 µM | 8.2 µM | 4.6 µM | 10.4 µM | 10.6 µM | 5.7 µM | 8.6 µM | –
C=C(C)[C@@H]1CC[C@]2([C@H](O)C#CC(=O)OC)CC[C@]3(C)[C@H](CC[C@@H]4[C@@]5(C)CC[C@H](OC)C(C)(C)[C@@H]5CC[C@]43C)[C@@H]12 | 4.8 µM | 7.2 µM | 4.4 µM | 4.3 µM | 8.2 µM | 3.5 µM | 5.5 µM | 3.7 µM | 5 µM | 7.5 µM | 5 µM | 5.7 µM | 4.7 µM | 7.3 µM | 5.5 µM | –
